From ChEMBL document CHEMBL4616681, “Discovery of 3-Pyridyl Isoindolin-1-one Derivatives as Potent, Selective, and Orally Active Aldosterone Synthase (CYP11B2) Inhibitors” (J Med Chem, 2020)
≈ marks a conversion by molar mass, not a printed value.

How the values were obtained:
Cytochrome P450 2D6 = Cytochrome P450 2D6 (Homo sapiens, UniProt P10635); assay: Inhibition of CYP2D6 (unknown origin); type: ADME
[1] = target: T1, Cytochrome P450 11B1, mitochondrial (Homo sapiens, UniProt P15538); assay: Inhibition of human CYP11B1 expressed in human renal leiomyoblastoma cells harboring FDXR/FDX using 1-deoxycortisol as substrate by HTRF assay; type: ADME, cell-based
T1 sequence (P15538 whole entry): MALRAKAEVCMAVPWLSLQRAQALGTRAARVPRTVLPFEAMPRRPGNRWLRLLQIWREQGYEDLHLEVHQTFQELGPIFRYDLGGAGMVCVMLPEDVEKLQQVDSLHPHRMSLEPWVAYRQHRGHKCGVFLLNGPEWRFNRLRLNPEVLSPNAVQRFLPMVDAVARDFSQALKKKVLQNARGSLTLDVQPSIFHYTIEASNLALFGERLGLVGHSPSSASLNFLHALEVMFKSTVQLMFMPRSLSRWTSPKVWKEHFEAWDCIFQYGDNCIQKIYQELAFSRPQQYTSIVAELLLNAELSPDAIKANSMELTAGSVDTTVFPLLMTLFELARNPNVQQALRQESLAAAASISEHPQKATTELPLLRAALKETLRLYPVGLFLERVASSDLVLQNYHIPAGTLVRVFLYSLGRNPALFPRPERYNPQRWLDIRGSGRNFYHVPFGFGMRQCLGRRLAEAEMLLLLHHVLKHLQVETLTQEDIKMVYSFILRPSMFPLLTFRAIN
Procedure, shortened: (§1)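 Cells with endogenous FDXR/FDX and no detectable CYP11B activity, stably transfected (CMV promoter, neomycin selection, G-418 400 µg/mL) with CYP11B1 or CYP11B2 of the named species. Assayed in DMEM/F12 with 2.5% charcoal-treated FCS. Substrate 1 µM 11-deoxycorticosterone (B2) or 11-deoxycortisol (B1), 16 hr. Aldosterone or cortisol in supernatant measured by HTRF. IC50 from 4-parameter MMF fit; selectivity factor is the B1/B2 IC50 ratio.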

Cytochrome P450 3A4 = Cytochrome P450 3A4 (Homo sapiens, UniProt P08684); assay: Inhibition of CYP3A4 (unknown origin); type: ADME
Sequence of Cytochrome P450 3A4 (P08684 whole entry): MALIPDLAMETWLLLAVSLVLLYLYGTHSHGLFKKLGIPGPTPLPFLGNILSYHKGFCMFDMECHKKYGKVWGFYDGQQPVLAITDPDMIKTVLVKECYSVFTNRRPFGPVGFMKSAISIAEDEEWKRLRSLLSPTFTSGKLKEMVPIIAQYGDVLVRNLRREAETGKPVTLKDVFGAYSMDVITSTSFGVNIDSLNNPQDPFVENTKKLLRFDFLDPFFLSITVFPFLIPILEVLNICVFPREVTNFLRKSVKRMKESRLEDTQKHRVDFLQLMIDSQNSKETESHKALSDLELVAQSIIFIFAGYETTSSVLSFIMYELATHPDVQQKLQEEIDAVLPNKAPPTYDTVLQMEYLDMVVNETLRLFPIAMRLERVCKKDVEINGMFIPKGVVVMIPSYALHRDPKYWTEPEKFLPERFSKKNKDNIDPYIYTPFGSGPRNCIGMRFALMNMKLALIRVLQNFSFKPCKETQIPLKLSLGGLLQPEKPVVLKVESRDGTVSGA

[2] = Intrinsic clearance in human liver microsomes preincubated for 10 mins followed by NADPH regenerating system addition and measured up to 30 mins by LC/MS-MS analysis; type: ADME, Microsome; conditions: read-out: CLH
Procedure, shortened: (§2)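 Liver microsomes at 0.5 mg protein/mL in 100 mM potassium phosphate, pH 7.4. Compound preincubated 10 min at 37 °C. Intrinsic clearance scaled using the well-stirred liver model.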

Cytochrome P450 2C9 = Cytochrome P450 2C9 (Homo sapiens, UniProt P11712); assay: Inhibition of CYP2C9 (unknown origin); type: ADME
Sequence of Cytochrome P450 2C9 (P11712 whole entry): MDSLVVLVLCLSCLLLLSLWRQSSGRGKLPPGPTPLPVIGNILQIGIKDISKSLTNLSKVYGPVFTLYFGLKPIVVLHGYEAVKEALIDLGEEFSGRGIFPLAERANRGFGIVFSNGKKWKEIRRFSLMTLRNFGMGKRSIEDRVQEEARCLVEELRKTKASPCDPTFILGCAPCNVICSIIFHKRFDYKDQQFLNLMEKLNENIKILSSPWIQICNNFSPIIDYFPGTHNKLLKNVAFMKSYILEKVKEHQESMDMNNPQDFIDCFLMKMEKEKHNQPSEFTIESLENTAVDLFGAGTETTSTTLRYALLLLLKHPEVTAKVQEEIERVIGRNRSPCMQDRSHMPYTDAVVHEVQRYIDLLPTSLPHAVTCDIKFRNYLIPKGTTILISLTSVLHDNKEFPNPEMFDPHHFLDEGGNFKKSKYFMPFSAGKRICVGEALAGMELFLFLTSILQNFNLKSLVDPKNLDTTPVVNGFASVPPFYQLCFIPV

[3] = Intrinsic clearance in mouse liver microsomes preincubated for 10 mins followed by NADPH regenerating system addition and measured up to 30 mins by LC/MS-MS analysis; type: ADME, Microsome; procedure, shortened: as §2
[4] = target: T2, Cytochrome P450 11B2, mitochondrial (Homo sapiens, UniProt P19099); assay: Inhibition of human CYP11B2 expressed in human renal leiomyoblastoma cells harboring FDXR/FDX using 1-deoxycorticosterone as substrate by HTRF assay; type: cell-based; procedure, shortened: as §1
T2 sequence (P19099 whole entry): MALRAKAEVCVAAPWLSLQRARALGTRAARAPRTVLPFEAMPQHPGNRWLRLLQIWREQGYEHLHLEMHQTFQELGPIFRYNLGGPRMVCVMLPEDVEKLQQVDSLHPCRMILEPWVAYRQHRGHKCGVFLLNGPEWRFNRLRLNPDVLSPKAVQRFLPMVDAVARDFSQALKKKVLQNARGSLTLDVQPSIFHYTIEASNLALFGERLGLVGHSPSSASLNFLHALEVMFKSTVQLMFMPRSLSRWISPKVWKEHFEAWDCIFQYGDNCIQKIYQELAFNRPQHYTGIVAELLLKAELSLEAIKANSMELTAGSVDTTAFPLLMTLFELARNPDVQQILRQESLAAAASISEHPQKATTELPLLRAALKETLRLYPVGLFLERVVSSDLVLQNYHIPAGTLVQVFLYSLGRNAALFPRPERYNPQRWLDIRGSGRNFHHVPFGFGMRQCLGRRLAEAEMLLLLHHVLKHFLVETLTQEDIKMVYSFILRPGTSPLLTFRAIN

[5] = Selectivity ratio of IC50 for human CYP11B1 expressed in human renal leiomyoblastoma cells harboring FDXR/FDX to IC50 for human CYP11B2 expressed in human renal leiomyoblastoma cells harboring FDXR/FDX; type: cell-based; procedure, shortened: as §1
[6] = Octanol-water distribution coefficient, log D of the compound by carrier-mediated distribution system; type: physicochemical
[7] = Inhibition of cynomolgus monkey CYP11B2 expressed in human G401 cells using 1-deoxycorticosterone as substrate by HTRF assay; type: cell-based, Macaca fascicularis; conditions: g-401; procedure, shortened: as §1
[8] = AUC (0 to infinity) in Wister-Han rat at 3 mg/kg, po administered as single dose by LC/MS-MS analysis; type: ADME, organism-based; set-up: dose 3 mg/kg, route oral, time infinity; conditions: Wistar-Han, in vivo
Procedure, shortened: (§3)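 Male Wistar-Han rats, single dose. IV 1 mg/kg, compound at 0.5 mg/mL in NMP:saline 30/70 (v/v). Oral 3 mg/kg, 0.25 mg/mL in 2% Klucel with 0.1% Polysorbate 80. Three rats per time point. Heparinized blood taken at eight (iv) or seven (po) time points, plasma stored at -20 °C. Plasma levels by LC/MS-MS. Non-compartmental analysis.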

[9] = Selectivity ratio of IC50 for cynomolgus monkey CYP11B1 expressed in human G401 cells to IC50 for cynomolgus monkey CYP11B2 expressed in human G401 cells; type: cell-based; procedure, shortened: as §1
[10] = Oral bioavailability in Wister-Han rat at 3 mg/kg administered as single dose by LC/MS-MS analysis; type: ADME, organism-based; conditions: Wistar-Han, in vivo; procedure, shortened: as §3
[11] = Intrinsic clearance in rat liver microsomes preincubated for 10 mins followed by NADPH regenerating system addition and measured up to 30 mins by LC/MS-MS analysis; type: ADME, Microsome; procedure, shortened: as §2
[12] = Solubility of the compound in phosphate buffer at pH 6.5 shaken for 2 hrs followed by overnight incubation; type: physicochemical
Procedure, shortened: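 Lyophilisation solubility assay run in duplicate from 10 mM DMSO stock. DMSO evaporated and residue redissolved in 0.05 M phosphate, pH 6.5. Stirred 1 hr, shaken 2 hr, left overnight, then filtered. Filtrate and a 1/10 dilution analysed by HPLC-UV against a four-point calibration.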

[13] = Permeability of the compound measured at 18 hrs by PAMPA; type: ADME; conditions: read-out: permeability
Procedure, shortened: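 PAMPA sandwich format. Donor: compound diluted to 150 μM (DMSO <2%) in 0.05 M MOPSO pH 6.5 with 0.5% glycocholic acid. Acceptor: 0.05 M MOPSO pH 6.5. Membrane of 10% egg lecithin with 0.5% cholesterol in dodecane. Donor measured at start; acceptor and donor measured at ~18 hr.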

[14] = Plasma clearance in Wister-Han rat at 1 mg/kg, iv administered as single dose by LC/MS-MS analysis; type: ADME, organism-based; conditions: Wistar-Han; procedure, shortened: as §3

Sequence of Cytochrome P450 2D6 (P10635 whole entry): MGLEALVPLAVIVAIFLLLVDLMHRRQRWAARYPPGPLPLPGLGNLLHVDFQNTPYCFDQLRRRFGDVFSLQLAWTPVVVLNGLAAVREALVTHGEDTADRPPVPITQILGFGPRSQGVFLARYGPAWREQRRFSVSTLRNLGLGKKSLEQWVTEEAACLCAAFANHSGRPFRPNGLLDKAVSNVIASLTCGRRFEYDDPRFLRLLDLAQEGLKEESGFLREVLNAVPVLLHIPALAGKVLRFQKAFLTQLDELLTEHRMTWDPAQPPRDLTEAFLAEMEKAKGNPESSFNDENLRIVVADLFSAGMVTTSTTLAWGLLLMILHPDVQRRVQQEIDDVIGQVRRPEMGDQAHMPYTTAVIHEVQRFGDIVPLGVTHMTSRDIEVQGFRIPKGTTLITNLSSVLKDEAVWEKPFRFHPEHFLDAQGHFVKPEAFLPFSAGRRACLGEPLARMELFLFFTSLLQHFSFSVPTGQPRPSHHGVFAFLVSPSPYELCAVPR

SMILES	IC50 (Cytochrome P450 2D6)	IC50 [1]	IC50 (Cytochrome P450 3A4)	predicted hepatic clearance [2]	IC50 (Cytochrome P450 2C9)	predicted hepatic clearance (CLH) [3]	IC50 [4]	logD [6]	IC50 [7]	AUC(0-inf) [8]	bioavailability [10]	predicted hepatic clearance (CLH) [11]	solubility at 2 h [12]	Papp at 18 h [13]	clearance [14]	Ratio IC50 [5]	Ratio IC50 [9]
CC1(C)c2cc(Cl)ccc2C(=O)N1c1cncc(N2CCN(S(C)(=O)=O)CC2)c1	–	–	–	–	–	–	0.002 µM	–	0.0002 µM	1640 ng·h/mL	54%	16.8 mL/min/kg	91 µg/mL (≈ 209 µM)	6.03 ×10⁻⁶ cm/s	16.6 mL/min/kg	146	170
CCC(=O)N[C@@H]1CCCc2c1cncc2N1Cc2cc(Cl)ccc2C1=O	–	5.21 µM	–	< 3.5 mL/min/kg	–	< 20.2 mL/min/kg	0.028 µM	2.14	–	–	–	–	> 460 µg/mL	3.63 ×10⁻⁶ cm/s	–	186	–
Cc1ccncc1C(=O)N1CC(Oc2cncc(N3C(=O)c4ccc(Cl)cc4C3(C)C)c2)C1	–	–	–	–	–	–	0.004 µM	–	0.0009 µM	1020 ng·h/mL	40%	10.4 mL/min/kg	290 µg/mL (≈ 626 µM)	5.4 ×10⁻⁶ cm/s	15.8 mL/min/kg	553	1770
CCS(=O)(=O)N1CCC(c2cncc(N3C(=O)c4ccc(Cl)cc4C3(C)C)c2)CC1	–	–	–	–	–	–	0.003 µM	–	0.0004 µM	1460 ng·h/mL	87%	35.1 mL/min/kg	39 µg/mL (≈ 87.1 µM)	4.01 ×10⁻⁶ cm/s	29.7 mL/min/kg	106	430
Cn1cc(C(=O)N2CC(Oc3cncc(N4C(=O)c5ccc(Cl)cc5C4(C)C)c3)C2)cn1	–	–	–	–	–	–	0.0005 µM	–	–	7880 ng·h/mL	60%	6.4 mL/min/kg	310 µg/mL (≈ 686 µM)	3.45 ×10⁻⁶ cm/s	3.8 mL/min/kg	4160	–

Now from value to compound, other results behind:

IC50 (Cytochrome P450 2D6)	IC50 [1]	IC50 (Cytochrome P450 3A4)	predicted hepatic clearance [2]	IC50 (Cytochrome P450 2C9)	predicted hepatic clearance (CLH) [3]	IC50 [4]	logD [6]	IC50 [7]	AUC(0-inf) [8]	bioavailability [10]	predicted hepatic clearance (CLH) [11]	solubility at 2 h [12]	Papp at 18 h [13]	clearance [14]	SMILES	Ratio IC50 [5]	Ratio IC50 [9]
> 50 µM	2.59 µM	> 50 µM	6.6 mL/min/kg	> 50 µM	45 mL/min/kg	0.164 µM	–	–	–	–	–	–	–	–	CC1CN(c2cccnc2)C(=O)c2ccc(Cl)cc21 (stereo unspecified)	16	–
–	10.7 µM	–	12.8 mL/min/kg	–	76.5 mL/min/kg	0.179 µM	2.52	–	–	–	–	–	–	–	O=C1c2ccc(Cl)cc2CN1c1cccnc1	60	–
–	15.5 µM	–	8.7 mL/min/kg	–	45.6 mL/min/kg	0.232 µM	1.35	–	–	–	–	–	–	–	N#Cc1ccc2c(c1)CN(c1cccnc1)C2=O	67	–
